The text below walks through data of article PMC11027041 (RSC Advances, 2024).

Each structure is given as a SMILES string. Some results are limits rather than exact numbers.

Experiment [1] has as its system melanoma cell line SK-MEL-2. The experiment can be described thus: Cell viability assay. It counts as cell-based. As to conditions: Homo sapiens, SK-MEL-2, 72 h, read-out: Antiproliferative IC50 SK-MEL-2.
The subject of experiment [2] is colon cancer cell line HCT-116. Briefly: Cell viability assay. It counts as cell-based. As to conditions: Homo sapiens, HCT-116, 72 h, read-out: Antiproliferative IC50 HCT116.
The next experiment addresses HDAC1 (Homo sapiens, UniProt Q13547). Briefly: In vitro HDAC enzyme assay. The class given is biochemical. Conditions: for inhibition at 0.5 µM: read-out: Inhibition% (inhibition rate, IR) against HDAC1, at a concentration of 500 nM.
For experiment [3], the system named is normal bone marrow cells HS-5. The experiment can be described thus: Cell viability assay. The class given is cell-based. As to conditions: 72 h, read-out: Antiproliferative IC50 HS-5. Summed up:
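Cells grown in IMDM with 20% FBS, 100 U per mL penicillin and 100 μg per mL streptomycin, then plated in 96-well format. Test compound exposure was 72 h. Alamar blue solution (1 mM, as added) was then applied for a further 5–6 h, and […] was read at 530/590 nm. Data were normalized to vehicle, as means of three independent measurements (standard errors <20%), and IC50 was calculated.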

HDAC1, sequence (Q13547 whole entry): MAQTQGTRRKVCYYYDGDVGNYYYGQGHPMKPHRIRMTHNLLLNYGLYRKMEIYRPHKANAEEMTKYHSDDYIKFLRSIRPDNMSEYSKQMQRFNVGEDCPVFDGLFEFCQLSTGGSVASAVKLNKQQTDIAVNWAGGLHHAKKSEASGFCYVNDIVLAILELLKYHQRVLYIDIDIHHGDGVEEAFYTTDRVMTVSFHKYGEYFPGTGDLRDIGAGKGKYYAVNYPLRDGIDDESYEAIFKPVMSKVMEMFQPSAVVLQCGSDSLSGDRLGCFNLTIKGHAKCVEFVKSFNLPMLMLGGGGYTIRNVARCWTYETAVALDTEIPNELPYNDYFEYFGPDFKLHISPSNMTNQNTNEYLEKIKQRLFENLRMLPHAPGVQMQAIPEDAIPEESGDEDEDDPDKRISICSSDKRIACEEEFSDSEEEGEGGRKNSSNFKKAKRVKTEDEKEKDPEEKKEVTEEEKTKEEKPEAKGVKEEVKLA

For the compound `O=C(CCCCCCNC(=O)c1cnc(N(c2ccccc2)c2ccccc2)nc1)NO` [ACY-1215, reference compound], the IC50 in experiment [1] turned out to be 4.5 ± 0.14 µM; in experiment [2], 3.87 ± 0.11 µM.

`COc1ccc(CN2Cc3[nH]c4ccccc4c3C[C@H]2C(=O)NCCCCCCC(=O)NO)cc1` [Compound 9a, (S)-N-(7-(Hydroxyamino)-7-oxoheptyl)-2-(4-methoxybenzyl)-2,3,4,9-tetrahydro-1H-pyrido[3,4-b]indole-3-carboxamide]: on HDAC1 (duplicate), the inhibition at 0.5 µM came to 31.8%.

Consider `COc1ccc([C@H]2N[C@H](C(=O)NCCCCCC(=O)NO)Cc3c2[nH]c2ccccc32)cc1` [Compound 9b, (1R,3S)-N-(6-(Hydroxyamino)-6-oxohexyl)-1-(4-methoxyphenyl)-2,3,4,9-tetrahydro-1H-pyrido[3,4-b]indole-3-carboxamide], for which the inhibition at 0.5 µM on HDAC1 (duplicate) came out at 23.2%.

For `COc1ccc([C@H]2N[C@H](C(=O)NCCCCCCC(=O)NO)Cc3c2[nH]c2ccccc32)cc1` [Compound 9c, (1R,3S)-N-(7-(Hydroxyamino)-7-oxoheptyl)-1-(4-methoxyphenyl)-2,3,4,9-tetrahydro-1H-pyrido[3,4-b]indole-3-carboxamide], the inhibition at 0.5 µM on HDAC1 (duplicate) came out at 41.3%.

On to `O=C(CCCCCNC(=O)[C@@H]1Cc2c([nH]c3ccccc23)[C@@H](c2ccccc2)N1)NO` [Compound 9d, (1R,3S)-N-(6-(Hydroxyamino)-6-oxohexyl)-1-phenyl-2,3,4,9-tetrahydro-1H-pyrido[3,4-b]indole-3-carboxamide], for which the inhibition at 0.5 µM at HDAC1 (duplicate) worked out at 39.6%.

Turning to `COc1ccc(CN2[C@H](C)c3[nH]c4ccccc4c3C[C@H]2C(=O)NCCCCCC(=O)NO)cc1` [Compound 9e, (1R,3S)-N-(6-(Hydroxyamino)-6-oxohexyl)-2-(4-methoxybenzyl)-1-methyl-2,3,4,9-tetrahydro-1H-pyrido[3,4-b]indole-3-carboxamide], the inhibition at 0.5 µM on HDAC1 (duplicate) was 58.1%.

Take `COc1ccc(CN2[C@H](C)c3[nH]c4ccccc4c3C[C@H]2C(=O)NCCCCCCC(=O)NO)cc1` [Compound 9f, (1R,3S)-N-(7-(Hydroxyamino)-7-oxoheptyl)-2-(4-methoxybenzyl)-1-methyl-2,3,4,9-tetrahydro-1H-pyrido[3,4-b]indole-3-carboxamide]: the inhibition at 0.5 µM on HDAC1 (duplicate) worked out at 40.8%.

In the case of `O=C(CCCCCCNC(=O)[C@@H]1Cc2c([nH]c3ccccc23)[C@@H](c2ccc(Cl)cc2)N1)NO` [Compound 9g, (1R,3S)-1-(4-Chlorophenyl)-N-(7-(hydroxyamino)-7-oxoheptyl)-2,3,4,9-tetrahydro-1H-pyrido[3,4-b]indole-3-carboxamide], the inhibition at 0.5 µM on HDAC1 (duplicate) stood at 65.4%.

Regarding `COc1ccc([C@H]2N[C@H](C(=O)NCCCCCCC(=O)NO)Cc3c2[nH]c2ccccc32)cc1OC` [Compound 9h, (1R,3S)-1-(3,4-Dimethoxyphenyl)-N-(7-(hydroxyamino)-7-oxoheptyl)-2,3,4,9-tetrahydro-1H-pyrido[3,4-b]indole-3-carboxamide], the inhibition at 0.5 µM on HDAC1 (duplicate) stood at 46.5%.

Turning to `O=C(CCCCCCNC(=O)[C@@H]1Cc2c([nH]c3ccccc23)[C@@H](C2CC2)N1)NO` [Compound 9i, (1R,3S)-1-Cyclopropyl-N-(7-(hydroxyamino)-7-oxoheptyl)-2,3,4,9-tetrahydro-1H-pyrido[3,4-b]indole-3-carboxamide], the inhibition at 0.5 µM on HDAC1 (duplicate) was determined as 77.3%.

As for `COc1ccc(CN2Cc3[nH]c4ccccc4c3C[C@@H]2C(=O)NCCCCCCC(=O)NO)cc1` [Compound 13a, (R)-N-(7-(Hydroxyamino)-7-oxoheptyl)-2-(4-methoxybenzyl)-2,3,4,9-tetrahydro-1H-pyrido[3,4-b]indole-3-carboxamide], on HDAC1 (duplicate), the inhibition at 0.5 µM stood at 44.3%.

With `COc1ccc([C@@H]2N[C@@H](C(=O)NCCCCCC(=O)NO)Cc3c2[nH]c2ccccc32)cc1` [Compound 13b, (1S,3R)-N-(6-(Hydroxyamino)-6-oxohexyl)-1-(4-methoxyphenyl)-2,3,4,9-tetrahydro-1H-pyrido[3,4-b]indole-3-carboxamide], the inhibition at 0.5 µM at HDAC1 (duplicate) was determined as 49.2%.

With `COc1ccc([C@@H]2N[C@@H](C(=O)NCCCCCCC(=O)NO)Cc3c2[nH]c2ccccc32)cc1` [Compound 13c, (1S,3R)-N-(7-(Hydroxyamino)-7-oxoheptyl)-1-(4-methoxyphenyl)-2,3,4,9-tetrahydro-1H-pyrido[3,4-b]indole-3-carboxamide], the IC50 against HDAC1 was found to be 0.047 ± 0.00125 µM. Besides, the “Inhibition% (inhibition rate, IR) against HDAC1” value at HDAC1 (at a concentration of 500 nM, duplicate, 0.5 µM) is recorded as 81.6%. For the same compound, on HDAC1 (duplicate), the inhibition at 0.5 µM was 66%.

For the compound `COc1ccc(CN2[C@@H](C(=O)NCCCCCC(=O)NO)Cc3c([nH]c4ccccc34)[C@@H]2C)cc1` [Compound 13e, (1S,3R)-N-(6-(Hydroxyamino)-6-oxohexyl)-2-(4-methoxybenzyl)-1-methyl-2,3,4,9-tetrahydro-1H-pyrido[3,4-b]indole-3-carboxamide], the IC50 in experiment [3] is greater than 50 µM; in experiment [1], 9.65 ± 0.46 µM; at HDAC1 it was 0.0536 ± 0.0025 µM; in experiment [2], 8.34 ± 0.24 µM. Moreover, the inhibition at 0.5 µM on HDAC1 (duplicate) is 84.8%.

In the case of `COc1ccc(CN2[C@@H](C(=O)NCCCCCCC(=O)NO)Cc3c([nH]c4ccccc34)[C@@H]2C)cc1` [Compound 13f, (1S,3R)-N-(7-(Hydroxyamino)-7-oxoheptyl)-2-(4-methoxybenzyl)-1-methyl-2,3,4,9-tetrahydro-1H-pyrido[3,4-b]indole-3-carboxamide], the IC50 in experiment [3] is greater than 50 µM; in experiment [1], 5.7 ± 0.12 µM; against HDAC1, 0.0224 ± 0.00084 µM; in experiment [2], 4.22 ± 0.12 µM. Besides, the inhibition at 0.5 µM at HDAC1 (duplicate) came to 91.4%.

Turning to `O=C(CCCCCCNC(=O)[C@H]1Cc2c([nH]c3ccccc23)[C@H](C2CC2)N1Cc1ccccc1)NO` [Compound 13g, (1S,3R)-2-Benzyl-1-cyclopropyl-N-(7-(hydroxyamino)-7-oxoheptyl)-2,3,4,9-tetrahydro-1H-pyrido[3,4-b]indole-3-carboxamide], the IC50 in experiment [3] is greater than 50 µM; in experiment [1], 3.16 ± 0.08 µM; at HDAC1, 0.0104 ± 0.00065 µM; in experiment [2], 3.2 ± 0.09 µM. Besides, at HDAC1 (duplicate), the inhibition at 0.5 µM stood at 98.2%.

Take `O=C(CCCCCNC(=O)[C@H]1Cc2c([nH]c3ccccc23)[C@H](c2ccc(Cl)cc2)N1)NO` [Compound 13h, (1S,3R)-1-(4-Chlorophenyl)-N-(6-(hydroxyamino)-6-oxohexyl)-2,3,4,9-tetrahydro-1H-pyrido[3,4-b]indole-3-carboxamide]: the inhibition at 0.5 µM at HDAC1 (duplicate) turned out to be 51.3%.

On to `O=C(CCCCCCNC(=O)[C@H]1Cc2c([nH]c3ccccc23)[C@H](c2ccc(Cl)cc2)N1)NO` [Compound 13i, (1S,3R)-1-(4-Chlorophenyl)-N-(7-(hydroxyamino)-7-oxoheptyl)-2,3,4,9-tetrahydro-1H-pyrido[3,4-b]indole-3-carboxamide], for which the results for the IC50 in experiment [3], in experiment [1] and in experiment [2] were greater than 50 µM, 7.84 ± 0.26 µM and 7.55 ± 0.18 µM, respectively. Besides, at HDAC1 (duplicate), the inhibition at 0.5 µM stood at 66%.

Consider `COc1ccc([C@@H]2N[C@@H](C(=O)NCCCCCCC(=O)NO)Cc3c2[nH]c2ccccc32)cc1OC` [Compound 13j, (1S,3R)-1-(3,4-Dimethoxyphenyl)-N-(7-(hydroxyamino)-7-oxoheptyl)-2,3,4,9-tetrahydro-1H-pyrido[3,4-b]indole-3-carboxamide], for which, at HDAC1 (duplicate), the inhibition at 0.5 µM came to 72.5%.
